From ChEMBL document CHEMBL4725383 (Bioorg Med Chem, 2020)
The source made the active and inactive calls. No cut-off for these calls is given here.

Columns and labels:
[1] = target: T1, Microtubule-associated protein tau (Homo sapiens, UniProt P10636); assay: Inhibition of human full length recombinant tau-441 expressed in Escherichia coli assessed as inhibition of heparin-induced protein aggregation by measuring reduction in fluorescence intensity at 5 to 120 uM incubated for 72 hrs by Proteo-stat fluorescence aggregation assay; conditions: dose microM 5-120, time 72.0 hrs
T1 sequence (P10636 whole entry): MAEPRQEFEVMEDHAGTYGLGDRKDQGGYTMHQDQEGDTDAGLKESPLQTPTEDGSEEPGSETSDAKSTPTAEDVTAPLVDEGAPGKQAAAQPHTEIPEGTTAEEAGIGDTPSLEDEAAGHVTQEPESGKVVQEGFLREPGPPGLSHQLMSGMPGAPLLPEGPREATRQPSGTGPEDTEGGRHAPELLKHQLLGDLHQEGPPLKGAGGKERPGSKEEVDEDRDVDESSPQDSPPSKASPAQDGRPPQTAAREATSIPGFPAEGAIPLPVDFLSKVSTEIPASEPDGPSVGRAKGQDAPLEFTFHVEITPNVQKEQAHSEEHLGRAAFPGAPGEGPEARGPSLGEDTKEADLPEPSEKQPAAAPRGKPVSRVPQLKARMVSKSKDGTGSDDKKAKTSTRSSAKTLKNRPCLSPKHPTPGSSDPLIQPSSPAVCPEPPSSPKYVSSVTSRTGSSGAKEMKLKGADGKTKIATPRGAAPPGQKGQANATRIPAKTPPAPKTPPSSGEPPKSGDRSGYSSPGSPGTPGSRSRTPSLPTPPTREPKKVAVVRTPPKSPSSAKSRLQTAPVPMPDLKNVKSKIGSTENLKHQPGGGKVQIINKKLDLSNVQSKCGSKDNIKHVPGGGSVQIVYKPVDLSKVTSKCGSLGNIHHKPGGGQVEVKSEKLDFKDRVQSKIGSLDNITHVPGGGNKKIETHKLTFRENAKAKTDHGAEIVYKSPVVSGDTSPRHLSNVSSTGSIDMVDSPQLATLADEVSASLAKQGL
In short: (§1)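 Recombinant full-length tau441 (19.8 μM final, 909 μg/mL) is aggregated with heparin (4.95 μM final) in pH 6.8 tau buffer (MES, EGTA, NaCl) for 72 h at 37 °C. Compounds are dissolved in DMSO and added at 5, 40, 120 or 250 μM final. A 10 μL aliquot is mixed 10:1 v/v with Proteostat reagent and read at ex 550/em 600 nm. Triplicates. IC50 comes from a sigmoidal dose-response fit.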

[2] = target: T1, Microtubule-associated protein tau; assay: Inhibition of human full length recombinant tau-441 expressed in Escherichia coli assessed as inhibition of heparin-induced protein aggregation by measuring fluorescence intensity at 120 uM incubated for 72 hrs by Bis-ANS fluorescence assay
In short: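 Tau441 (19.8 μM) with heparin (4.95 μM) and compound (120 μM) in DMSO/tau buffer pH 6.8 is aged 72 h at 37 °C. A 10 μL aliquot gets Bis-ANS (100 μM final, from stock in 20 mM Tris pH 7.4) for 60 min at room temperature. Emission is scanned 400–600 nm at 25 °C (ex 350 nm) and the 510 nm intensity is taken. Triplicate measurements.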

[3] = target: T1, Microtubule-associated protein tau; assay: Inhibition of human full length recombinant tau-441 expressed in Escherichia coli assessed as inhibition of heparin-induced protein aggregation by measuring reduction in fluorescence intensity incubated for 72 hrs by Proteo-stat fluorescence aggregation assay
[4] = target: T1, Microtubule-associated protein tau; assay: Displacement of Bis-ANS from solvent exposed hydrophobic site of non-aggregated human full length recombinant tau-441 expressed in Escherichia coli assessed as reduction in fluorescence intensity at 120 uM incubated for 72 hrs by Bis-ANS fluorescence assay
In short: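 Competition control: non-aggregated tau441 (909 μg/mL) is held with compound and without heparin for 72 h at 37 °C. It is then mixed with Bis-ANS (100 μM final) for 60 min at room temperature. Fluorescence is read at 25 °C, ex 350 nm, emission 400–600 nm, and loss of 510 nm signal is taken as Bis-ANS displacement from tau hydrophobic sites.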

[5] = target: T1, Microtubule-associated protein tau; assay: Inhibition of human full length recombinant tau-441 expressed in Escherichia coli assessed as inhibition of heparin-induced beta-sheet formation and protein aggregation by measuring fluorescence intensity at 120 uM incubated for 72 hrs by Proteo-stat fluorescence aggregation assay; in short: as §1
[6] = target: T1, Microtubule-associated protein tau; assay: Inhibition of human full length recombinant tau-441 expressed in Escherichia coli assessed as inhibition of heparin-induced protein aggregation by measuring reduction in fibrillization by measuring reduction in short and long filaments and fibrillar network formation at 120 uM incubated for 72 hrs by transmission electron microscopy
[7] = Inhibition of N-terminal His6-tagged human tau K18deltaK280 mutant assessed as inhibition of protein aggregation

CCCN(CCN1CCN(c2ccc(-c3ccc(O)c(O)c3)cc2)CC1)[C@H]1CCc2c(O)cccc2C1
inhibition [1]: Active
Activity [2]: 1500 a.u.
IC50 ([3]; read-out: IC50): 25 µM
inhibition [4]: Active
Activity [5]: 1000 a.u.
inhibition [6]: Active

O=C(O[C@@H]1Cc2c(O)cc(O)cc2O[C@@H]1c1cc(O)c(O)c(O)c1)c1cc(O)c(O)c(O)c1 [EPIGALOCATECHIN GALLATE]
IC50 [7]: > 200 µM

CCCN(CCN1CCN(c2ccc3[nH]c4ccccc4c3c2)CC1)[C@H]1CCc2nc(N)sc2C1
inhibition [1]: inactive
inhibition [2]: inactive
IC50 [3]: Not Active
inhibition [4]: inactive
Activity [5]: 7000 a.u.
inhibition [6]: inactive

CN(C)c1ccc2nc3ccc(=[N+](C)C)cc-3sc2c1
inhibition [1]: Active
Activity [2]: 400 a.u.
inhibition [4]: 95%
Activity [5]: 1000 a.u.
inhibition [6]: Active

CCCN(CCN1CCN(c2ccc(-c3ccccc3)cc2)CC1)[C@H]1CCc2nc(N)sc2C1
inhibition [1]: inactive
inhibition [2]: inactive
IC50 [3]: Not Active
inhibition [4]: inactive
Activity [5]: 9000 a.u.
inhibition [6]: inactive

CCCN(CCN1CCN(c2ccc(-c3ccc(O)c(O)c3)cc2)CC1)[C@H]1CCc2nc(N)sc2C1
inhibition [1]: Active
Activity [2]: 1000 a.u.
IC50 ([3]; read-out: IC50): 21 µM
inhibition [4]: Active
Activity [5]: 1000 a.u.
inhibition [6]: Active
